Source: ChEMBL document CHEMBL1240399

Legend:
[1] = substrate: CC(C)(O/N=C(\C(=O)N[C@@H]1C(=O)N2C(C(=O)[O-])=C(C[n+]3ccccc3)CS[C@H]12)c1csc(N)n1)C(=O)O; assay: (§1) Activity of Pseudomonas aeruginosa GES-13 beta lactamase assessed as hydrolysis by spectrometry
Outline: (§2)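 GES-13 expressed in E. coli(pB-ges13), released by sonication in 20 mM Tris pH 8.0, purified by Q-Sepharose (0–1 M NaCl gradient) then S-Sepharose after dialysis against 20 mM MES pH 6.0 (eluted 400–500 mM NaCl); >95% pure by SDS-PAGE. Hydrolysis of penicillin G, nitrocefin, cephalothin, cefotaxime, ceftazidime, aztreonam and imipenem followed spectrophotometrically; kinetic parameters derived.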

[2] = substrate: CC1(C)S[C@@H]2[C@H](NC(=O)Cc3ccccc3)C(=O)N2[C@H]1C(=O)O; assay: as §1; outline: as §2
[3] = substrate: CO/N=C(\C(=O)N[C@@H]1C(=O)N2C(C(=O)O)=C(COC(C)=O)CS[C@H]12)c1csc(N)n1; assay: as §1; outline: as §2
[4] = substrate: C[C@@H](O)[C@H]1C(=O)N2C(C(=O)O)=C(SCCNC=N)C[C@H]12; assay: as §1; outline: as §2
[5] = substrate: C[C@H]1[C@H](NC(=O)/C(=N\OC(C)(C)C(=O)O)c2csc(N)n2)C(=O)N1S(=O)(=O)O; assay: as §1; outline: as §2
[6] = substrate: O=C(Cc1cccs1)N[C@@H]1C(=O)N2C(C(=O)O)=C(/C=C/c3ccc([N+](=O)[O-])cc3[N+](=O)[O-])CS[C@H]12; assay: as §1; outline: as §2
[7] = substrate: CC(=O)OCC1=C(C(=O)O)N2C(=O)[C@@H](NC(=O)Cc3cccs3)[C@H]2SC1; assay: (§3) Ratio of Kcat/Km for Pseudomonas aeruginosa GES-13 beta lactamase assessed as hydrolysis by spectrometry; outline: as §2
[8] = substrate: CC(C)(O/N=C(\C(=O)N[C@@H]1C(=O)N2C(C(=O)[O-])=C(C[n+]3ccccc3)CS[C@H]12)c1csc(N)n1)C(=O)O; assay: as §3; outline: as §2
[9] = substrate: CC1(C)S[C@@H]2[C@H](NC(=O)Cc3ccccc3)C(=O)N2[C@H]1C(=O)O; assay: as §3; outline: as §2
[10] = substrate: CO/N=C(\C(=O)N[C@@H]1C(=O)N2C(C(=O)O)=C(COC(C)=O)CS[C@H]12)c1csc(N)n1; assay: as §3; outline: as §2
[11] = substrate: C[C@H]1[C@H](NC(=O)/C(=N\OC(C)(C)C(=O)O)c2csc(N)n2)C(=O)N1S(=O)(=O)O; assay: as §3; outline: as §2
[12] = substrate: O=C(Cc1cccs1)N[C@@H]1C(=O)N2C(C(=O)O)=C(/C=C/c3ccc([N+](=O)[O-])cc3[N+](=O)[O-])CS[C@H]12; assay: as §3; outline: as §2

B1: Beta-lactamase GES-13 (Pseudomonas aeruginosa), D1MIX9 (protein)
chain: MRFIHALLLAGIAHSAYASEKLTFKTDLEKLEREKAAQIGVAIVDPQGEIVAGHRMAQRFAMCSTFKFPLAALVFERIDSGTERGDRKLSYGPDMIVKWSPATERFLASGHMTVLEAAQAAVQLSDNGATNLLLREIGGPAAMTQYFRKIGDSVSRLDRKEPEMNDNTPGDLRDTTTPIAMARTVAKVLYGGALTSTSTHTIERWLIGNQTGDATLRAGFPKDWVVGEKTGTCANGGRNDIGFFKAQERDYAVAVYTTAPKLSAVERDELVASVGQVITQLILSTDK
- Km [1]: 229 µM
- kcat [1]: 30.4 s⁻¹
- Km [2]: 139 µM
- kcat [2]: 13.5 s⁻¹
- Km [3]: 63 µM
- kcat [3]: 69 s⁻¹
- kcat [4]: < 0.01 s⁻¹
- Km [5]: 405 µM
- kcat [5]: 35.6 s⁻¹
- Km [6]: 197 µM
- kcat [6]: 29.3 s⁻¹
- kcat/Km [7]: 100000 M⁻¹ s⁻¹
- kcat/Km [8]: 130000 M⁻¹ s⁻¹
- kcat/Km [9]: 100000 M⁻¹ s⁻¹
- kcat/Km [10]: 1.09e+06 M⁻¹ s⁻¹
- kcat/Km [11]: 90000 M⁻¹ s⁻¹
- kcat/Km [12]: 150000 M⁻¹ s⁻¹
